Rows were chosen to be rich in hits. Some 3.2% of all compounds tested hit in one or more screens of this group.
TRPML3 ag: human mucolipin-3 channel agonism. Q8TDD5. HEK293 TRPML3-YFP, Fluo-8 calcium fluorescence; 100% = the carbachol control signal. activation, % at 3 µM. 220,000 compounds, 0.29% hits. AID 1448;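 active = activation above its plate's cutoff, the mean activation of the plate's test wells plus 3 SD, cut at about 12% in these data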
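Material: TRPML3-YFP stable HEK293 cells | Dosing: One concentration, 3 µM nominal, 0.3% DMSO | Timing: 125 s total fluorescence read per well | Technique: Fluo-8 calcium dye fluorescence, ex 470-495, em 515-575 nm | Measure: Percent activation from peak-to-basal fluorescence ratio, scaled between DMSO and carbachol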
CHO parental Ca: signal in parental CHO cells, OX1R antagonist counter-screen; parental CHO-K1, ATP-induced calcium, Fluo-8 fluorescence; AID 463079; inhibition, % at 5.6 µM; 330,000 compounds, 0.63% hits;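 active = inhibition above that plate's mean sample inhibition plus 3 SD, cut at about 26% in these data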
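material = parental CHO cells | also added = ATP as calcium-mobilizing challenge | dosing = single point at 5.6 µM | detection = intracellular calcium via Fluo-8 no-wash fluorescent dye | read-out = % inhibition | benchmarks = low control ATP plus DMSO, high control DMSO only | repeats = one well per compound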
OX1R antag-1: antagonists of human orexin 1 receptor; CHO/OX1R cells, Fluo-8 calcium fluorescence, orexin A; O43613; AID 434989; 330,000 compounds, 0.43% hits; inhibition, % at 5 µM;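 active = inhibition above its plate's threshold, mean inhibition of all tested compounds on the plate plus 3 SD, cut at about 37% in these data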
Target sequence (O43613 whole entry, looked up): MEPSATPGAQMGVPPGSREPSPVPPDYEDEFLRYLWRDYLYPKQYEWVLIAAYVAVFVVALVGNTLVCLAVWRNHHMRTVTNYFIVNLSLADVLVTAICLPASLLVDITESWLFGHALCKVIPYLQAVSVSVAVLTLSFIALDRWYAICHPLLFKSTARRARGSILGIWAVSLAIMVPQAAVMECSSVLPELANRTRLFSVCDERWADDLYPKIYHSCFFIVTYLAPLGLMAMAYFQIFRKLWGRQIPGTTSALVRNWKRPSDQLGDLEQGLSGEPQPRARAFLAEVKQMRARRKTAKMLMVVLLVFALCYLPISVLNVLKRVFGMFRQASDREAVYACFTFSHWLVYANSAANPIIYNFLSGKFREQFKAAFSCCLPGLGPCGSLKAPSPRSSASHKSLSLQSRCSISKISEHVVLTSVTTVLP
TRPN1 ag: zebrafish TRPN1 (NompC) channel agonism; 220,000 compounds, 0.18% hits; HEK293 zebrafish TRPN1-YFP, Fluo-8 calcium fluorescence; 100% = response to 87 µM carbachol; activation, % at 3 µM;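 active = activation above its plate's cutoff, the mean activation of test wells on that plate plus 3 SD, cut at about 19% in these data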
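Assay system: Zebrafish TRPN1-YFP in HEK293 cells | Incubation: Dye loading 1 h at 37 °C, then 30 min room temperature | Measured by: Kinetic Fluo-8 fluorescence, ex 470-495, em 515-575 nm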
GPR7 antagonist: antagonists of human GPR7 (neuropeptides B/W receptor 1); P48145; GPR7-expressing cells, fluorescence antagonist assay; inhibition, % at 4.4 µM; 290,000 compounds, 1.1% hits; AID 1861; in the data active = inhibition above about 16%, passing the limit was not always enough;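 also: cells stimulated with the agonist NPW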
OX1R antag-2: blocks the human orexin 1 receptor. AID 485270. inhibition, % at 6.6 µM. O43613. 330,000 compounds, 1.8% hits. OX1R-expressing cells, FRET antagonist read-out; in the data active = inhibition mostly above about 38%, no sharp cut-off; inactive = mostly below about 40%
GPR7 antag cf: human GPR7 antagonism, confirmation assay; shares compounds with GPR7 antagonist; GPR7-expressing cells, calcium fluorescence antagonist mode; inhibition, % at 4.4 µM; 2,400 compounds, 52% hits; in the data active = inhibition above about 24%;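 also: stimulated with the GPR7 agonist NPW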
MCHR1 antag: MCHR1 (human) antagonism in GPR7 counter-screen; shares compounds with GPR7 antagonist; MCHR1-expressing cells, fluorescence antagonist assay; inhibition, % at 4.4 µM; 2,400 compounds, 62% hits; in the data active = inhibition above about 22%
A number is an active result; - = inactive; . = not tested or not shown.

SMILES	TRPML3 ag	CHO parental Ca	OX1R antag-1	TRPN1 ag	GPR7 antagonist	OX1R antag-2	GPR7 antag cf	MCHR1 antag
O=C(Nc1nc(-c2ccc3c(c2)OCCO3)cs1)C1CCCC1	-	-	-	-	-	-	.	.
COc1cc(N)c(Cl)cc1C(=O)OCC(=O)NC(=O)NCc1ccco1	.	-	-	.	.	-	.	.
CCCCCOc1ccc(C(=O)Nc2ccc(S(=O)(=O)Nc3cc(C)on3)cc2)cc1	.	-	-	.	-	-	.	.
Cc1cc(C)cc(NC(=O)c2ccc([N+](=O)[O-])o2)c1	-	.	.	-	-	.	.	.
CC(C)C[C@H]1CN=C(Nc2ccccc2)N1CC1CCC(C)CC1 (stereo partly specified)	.	-	-	.	33	-	30	22
CSc1ccc(NC(=O)NCCCN2CCC(Cc3ccccc3)CC2)cc1	.	-	-	.	29.0	-	26.2	32.9
NC(=O)c1ccsc1NC(=O)COC(=O)Cc1cccc2ccccc12	-	59	75	-	28	-	54	78
O=C(CSc1nn(-c2ccccc2)c(=S)s1)Nn1cnnc1	-	-	-	-	-	-	.	.
Cc1cc(C)cc(C(=O)N2CCN(c3ccccn3)CC2)c1	-	-	-	-	-	-	.	.
N=c1c(C(=O)NCc2ccco2)cc2c(=O)n3ccccc3nc2n1Cc1ccccc1	-	-	-	-	-	-	.	.
COCCN=C1N[C@@H](c2ccc(Br)cc2)C(C(=O)OC)=C(C)N1Cc1ccccc1	.	-	-	.	49	-	65	41
COc1ccc(C(CCNCc2ccc(F)cc2)c2ccc(F)cc2)cc1 (stereo unspecified)	-	-	-	-	38.6	-	50.4	76.6
CCN(Cc1ccccc1)Cc1nnnn1Cc1ccccc1	-	-	-	-	26	-	-	-
Cc1ccc(NC(=O)CSc2ncnc3ccccc23)cc1S(=O)(=O)N1CCCCC1	-	-	-	-	23	-	58	63
O=C(OCc1cc(=O)oc2cc(O)ccc12)c1cc(S(=O)(=O)N2CCOCC2)ccc1F	.	-	-	.	.	-	.	.
CNS(=O)(=O)c1cccc(C(=O)OCC(=O)/C=C2/N(C)c3ccccc3C2(C)C)c1	-	-	-	-	-	-	.	.
CN1CCC(Oc2ccccc2Sc2ccc(C(F)(F)F)cc2)CC1	-	-	-	-	27	-	30	64
O=[N+]([O-])c1ccc(C2=NN(CCO)C(=Nc3ccc(OC(F)(F)F)cc3)SC2)cc1	-	-	-	-	27.6	-	54.2	36.9
CCn1c(CNc2ccc(Cl)cc2)nnc1SCc1ccc(Cl)cc1	-	-	-	-	34	-	41	45
CN(C)CCCN(C(=O)/C=C/c1cccs1)c1nc2ccc(F)cc2s1	-	-	-	-	29	-	45	28
COc1ccc(/C=N/NC(=O)CN2CCCc3ccccc32)c(OC)c1	-	-	-	-	-	-	.	.
Cn1cccc1C(=O)OCC(=O)NC(=O)c1ccc(Cl)cc1	.	-	-	.	.	-	.	.
CCOc1ccc(C2c3[nH]c4ccccc4c3CCN2CCCn2cccn2)cc1 (stereo unspecified)	-	-	-	-	-	-	.	.
COc1ccc(Cl)cc1NC(=O)Nc1ccccc1C(N)=O	-	-	-	-	30	-	-	-
CC1=CC2=NC(=O)/C(=C\c3cc(C)n(-c4cccc(Cl)c4)c3C)C(=N)N2O1	-	-	-	-	-	-	.	.
CCN(CC)CC(O)Cn1c(C)c(-c2ccccc2)c2cc([N+](=O)[O-])ccc21 (stereo unspecified)	.	-	-	.	40.8	-	45.3	47.6
Cc1ccc2[nH]c3c(c2c1)CCc1cn[nH]c1-3	-	-	-	-	22.8	-	-	24.4
O=C(c1csc2c1CCCC2)N1CCN(c2ccccc2)CC1	-	-	-	-	34.6	-	-	-
O=C(CC(C(=O)N1CCc2ccccc21)n1ccnc1)NCC1CCCO1 (stereo unspecified)	-	-	-	-	24	-	-	-
